From ChEMBL document CHEMBL1137338, “Effects of substitution on 9-(3-bromo-4-fluorophenyl)-5,9-dihydro-3H,4H-2,6-dioxa-4- azacyclopenta[b]naphthalene-1,8-dione, a dihydropyridine ATP-sensitive potassium channel opener” (J Med Chem, 2006)

Assays:
[1] = target: Sulfonylurea receptor 2, Kir6.2 (Homo sapiens) (UniProt Q14654+O60706); assay: Ability to open human urinary bladder Kir6.2 containing SUR2B in Ltk cells by FLIPR assay relative to P1075; assay type: functional, cell-based
Outline: (§1)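 Ltk- cells stably transfected with the Kir6.2/SUR2B exon 17- splice variant. Membrane potential was followed with DiBAC dye in a 96-well cell-based kinetic fluorescence (FLIPR) assay. The highest concentration tested was 10 µM. Each compound's maximal fluorescence response was expressed as % of the response to the reference opener.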

[2] = target: Sulfonylurea receptor 2, Kir6.2 (Homo sapiens, UniProt O60706+Q14654); assay: Ability to open human urinary bladder Kir6.2 channel containing SUR2B in Ltk cells by FLIPR assay; assay type: functional, cell-based; outline: as §1
Sulfonylurea receptor 2, Kir6.2, sequence (Q14654 whole entry): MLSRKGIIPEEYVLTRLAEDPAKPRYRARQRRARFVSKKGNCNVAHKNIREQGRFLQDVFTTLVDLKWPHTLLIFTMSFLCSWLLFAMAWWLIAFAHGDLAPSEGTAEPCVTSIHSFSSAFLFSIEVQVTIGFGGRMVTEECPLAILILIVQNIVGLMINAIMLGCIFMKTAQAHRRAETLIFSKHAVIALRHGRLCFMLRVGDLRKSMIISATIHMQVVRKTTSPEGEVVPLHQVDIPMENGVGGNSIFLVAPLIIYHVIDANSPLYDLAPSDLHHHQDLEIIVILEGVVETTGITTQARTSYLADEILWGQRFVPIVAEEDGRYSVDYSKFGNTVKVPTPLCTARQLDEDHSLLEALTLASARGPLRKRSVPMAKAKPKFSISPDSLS
Sulfonylurea receptor 2, Kir6.2, sequence (O60706 whole entry): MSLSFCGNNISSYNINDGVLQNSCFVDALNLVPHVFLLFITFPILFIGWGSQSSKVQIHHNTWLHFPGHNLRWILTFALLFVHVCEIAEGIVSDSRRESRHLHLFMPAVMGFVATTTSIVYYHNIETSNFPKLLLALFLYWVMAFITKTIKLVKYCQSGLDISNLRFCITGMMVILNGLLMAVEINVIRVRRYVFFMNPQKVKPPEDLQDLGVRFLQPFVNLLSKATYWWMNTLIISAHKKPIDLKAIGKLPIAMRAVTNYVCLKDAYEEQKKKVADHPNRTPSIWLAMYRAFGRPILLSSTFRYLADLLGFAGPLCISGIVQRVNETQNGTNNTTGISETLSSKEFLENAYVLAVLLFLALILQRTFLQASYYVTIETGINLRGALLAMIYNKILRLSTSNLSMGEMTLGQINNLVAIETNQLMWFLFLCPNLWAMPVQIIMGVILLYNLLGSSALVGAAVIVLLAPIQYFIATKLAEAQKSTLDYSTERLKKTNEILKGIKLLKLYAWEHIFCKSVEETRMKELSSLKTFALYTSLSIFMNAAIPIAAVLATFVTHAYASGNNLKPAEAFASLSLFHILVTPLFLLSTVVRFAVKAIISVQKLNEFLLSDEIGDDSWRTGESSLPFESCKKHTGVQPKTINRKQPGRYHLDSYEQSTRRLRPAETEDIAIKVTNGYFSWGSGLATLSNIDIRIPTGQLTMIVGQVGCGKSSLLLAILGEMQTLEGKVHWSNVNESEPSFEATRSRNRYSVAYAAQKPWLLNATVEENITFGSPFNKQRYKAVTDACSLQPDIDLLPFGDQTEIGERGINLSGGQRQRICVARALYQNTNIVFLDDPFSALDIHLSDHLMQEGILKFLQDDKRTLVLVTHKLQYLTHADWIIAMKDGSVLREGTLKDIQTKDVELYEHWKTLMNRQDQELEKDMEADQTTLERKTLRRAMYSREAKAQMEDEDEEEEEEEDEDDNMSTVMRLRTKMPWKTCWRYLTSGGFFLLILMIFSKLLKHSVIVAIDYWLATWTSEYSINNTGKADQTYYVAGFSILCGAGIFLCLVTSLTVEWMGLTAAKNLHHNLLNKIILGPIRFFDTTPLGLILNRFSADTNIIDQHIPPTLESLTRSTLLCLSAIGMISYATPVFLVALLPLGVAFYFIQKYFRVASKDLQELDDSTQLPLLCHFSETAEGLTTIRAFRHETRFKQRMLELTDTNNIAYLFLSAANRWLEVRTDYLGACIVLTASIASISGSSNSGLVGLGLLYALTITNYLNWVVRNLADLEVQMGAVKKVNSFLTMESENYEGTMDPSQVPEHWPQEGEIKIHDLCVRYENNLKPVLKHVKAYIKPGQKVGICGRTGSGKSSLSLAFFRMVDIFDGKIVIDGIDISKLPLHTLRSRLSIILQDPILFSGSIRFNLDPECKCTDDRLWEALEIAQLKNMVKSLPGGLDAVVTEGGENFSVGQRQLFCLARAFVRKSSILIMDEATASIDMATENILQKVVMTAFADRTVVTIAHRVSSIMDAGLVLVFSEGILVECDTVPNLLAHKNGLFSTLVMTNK

| SMILES | Efficacy [1] [%] | EC50 [2] [µM] |
| --- | --- | --- |
| CCC[C@H]1OC(O)=C2C1=NC1=C(C(=O)COC1)[C@H]2c1ccc(Br)c(Br)c1 (racemic) | 119 |  |
| CCC[C@H]1OC(O)=C2C1=NC1=C(C(=O)COC1)[C@H]2c1ccc(Br)c(Cl)c1 (racemic) | 97 |  |
| CCC[C@H]1OC(O)=C2C1=NC1=C(C(=O)COC1)[C@H]2c1ccc(Cl)c(Br)c1 (racemic) | 120 |  |
| CCC[C@H]1OC(O)=C2C1=NC1=C(C(=O)COC1)[C@H]2c1ccc(Cl)c(Cl)c1 (racemic) | 95 |  |
| CCC[C@H]1OC(O)=C2C1=NC1=C(C(=O)COC1)[C@H]2c1ccc(F)c(Cl)c1 (racemic) | 42 |  |
| CCC[C@H]1OC(O)=C2C1=NC1=C(C(=O)COC1)[C@H]2c1ccc(F)c(I)c1 (racemic) | 105 |  |
| CC[C@H]1OC(O)=C2C1=NC1=C(C(=O)C(C)(C)OC1)[C@H]2c1ccc(F)c(Br)c1 (racemic) | 70 |  |
| CC[C@H]1OC(O)=C2C1=NC1=C(C(=O)COC1(C)C)[C@H]2c1ccc(F)c(Br)c1 (racemic) | 48 |  |
| CC[C@H]1OCC(O)=C2C1=NC1=C(C(=O)COC1)[C@H]2c1ccc(Br)c(Br)c1 (racemic) | 76 |  |
| CC[C@H]1OCC(O)=C2C1=NC1=C(C(=O)COC1)[C@H]2c1ccc(Br)c(Cl)c1 (racemic) | 46 |  |
| CC[C@H]1OCC(O)=C2C1=NC1=C(C(=O)COC1)[C@H]2c1ccc(C)c(Br)c1 (racemic) | 70 |  |
| CC[C@H]1OCC(O)=C2C1=NC1=C(C(=O)COC1)[C@H]2c1ccc(Cl)c(Br)c1 (racemic) | 70 |  |
| CC[C@H]1OCC(O)=C2C1=NC1=C(C(=O)COC1)[C@H]2c1ccc(F)c(I)c1 (racemic) | 47 |  |
| C[C@@H]1OCC2=C(C1=O)[C@@H](c1ccc(F)c(Br)c1)C1=C(O)OCC1=N2 (racemic) | 81 |  |
| C[C@@H]1OCC2=C(C1=O)[C@H](c1ccc(F)c(Br)c1)C1=C(O)OCC1=N2 (racemic) | 104 |  |
| CC1(C)OCC2=C(C1=O)C(c1ccc(F)c(Br)c1)C1=C(O)OCC1=N2 (single isomer, unassigned; (+)) | 104 |  |
| O=C1COCC2=C1C(c1ccc(F)c(Br)c1)C1=C(O)OCC1=N2 (stereo in doubt; 6) | 92 |  |
| C[C@@H]1OCC2=C(C1=O)[C@@H](c1ccc(F)c(Br)c1)C1=C(O)OCC1=N2 (stereo in doubt; 7b) | 94 |  |
| CC1(C)OCC2=C(C1=O)C(c1ccc(F)c(Br)c1)C1=C(O)OCC1=N2 (stereo in doubt; 9) | 86 |  |
| CC1(C)OCC2=C(C1=O)C(c1ccc(F)c(Br)c1)C1=C(O)OCC1=N2 (stereo in doubt; 9b) | 77 |  |

| SMILES | Efficacy [1] [%] | EC50 [2] [µM] |
| --- | --- | --- |
| CC[C@H]1OC(O)=C2C1=NC1=C(C(=O)C(C)(C)OC1)[C@H]2c1ccc(F)c(Br)c1 (stereo in doubt; 36b) |  | 0.55 |
| CC[C@H]1OC(O)=C2C1=NC1=C(C(=O)COC1(C)C)[C@H]2c1ccc(F)c(Br)c1 (stereo in doubt; 38a) |  | 1.58 |
| CC[C@H]1OC(O)=C2C1=NC1=C(C(=O)COC1(C)C)[C@H]2c1ccc(F)c(Br)c1 (stereo in doubt; 38b) |  | > 10 |
| CCC[C@H]1OC(O)=C2C1=NC1=C(C(=O)COC1)[C@H]2c1ccc(Cl)c(Cl)c1 (stereo in doubt; 42a) |  | 1.32 |
| CCC[C@H]1OC(O)=C2C1=NC1=C(C(=O)COC1)[C@H]2c1ccc(Cl)c(Cl)c1 (stereo in doubt; 42b) |  | 2 |
| CCC[C@H]1OC(O)=C2C1=NC1=C(C(=O)COC1)[C@H]2c1ccc(Br)c(Cl)c1 (stereo in doubt; 44a) |  | 1.05 |
| CCC[C@H]1OC(O)=C2C1=NC1=C(C(=O)COC1)[C@H]2c1ccc(Br)c(Cl)c1 (stereo in doubt; 44b) |  | 0.437 |
| CC[C@H]1OCC(O)=C2C1=NC1=C(C(=O)COC1)[C@H]2c1ccc(F)c(Cl)c1 (stereo in doubt; 72a) |  | 3.63 |
| CC[C@H]1OCC(O)=C2C1=NC1=C(C(=O)COC1)[C@H]2c1ccc(F)c(Cl)c1 (stereo in doubt; 72b) |  | > 10 |
| CC[C@H]1OCC(O)=C2C1=NC1=C(C(=O)COC1)[C@H]2c1ccc(F)c(I)c1 (stereo in doubt; 73a) |  | 1.29 |
| CC[C@H]1OCC(O)=C2C1=NC1=C(C(=O)COC1)[C@H]2c1ccc(F)c(I)c1 (stereo in doubt; 73b) |  | 2.95 |
| CC[C@H]1OCC(O)=C2C1=NC1=C(C(=O)COC1)[C@H]2c1ccc(Cl)c(Cl)c1 (stereo in doubt; 74a) |  | 0.468 |
| CC[C@H]1OCC(O)=C2C1=NC1=C(C(=O)COC1)[C@H]2c1ccc(Cl)c(Br)c1 (stereo in doubt; 75a) |  | 0.759 |
| CC[C@H]1OCC(O)=C2C1=NC1=C(C(=O)COC1)[C@H]2c1ccc(Cl)c(Br)c1 (stereo in doubt; 75b) |  | 5.5 |
| CC[C@H]1OCC(O)=C2C1=NC1=C(C(=O)COC1)[C@H]2c1ccc(Br)c(Cl)c1 (stereo in doubt; 76a) |  | 1.62 |
| CC[C@H]1OCC(O)=C2C1=NC1=C(C(=O)COC1)[C@H]2c1ccc(Br)c(Br)c1 (stereo in doubt; 77a) |  | 0.309 |
| CC[C@H]1OCC(O)=C2C1=NC1=C(C(=O)COC1)[C@H]2c1ccc(Br)c(Br)c1 (stereo in doubt; 77b) |  | 0.427 |
| CC[C@H]1OCC(O)=C2C1=NC1=C(C(=O)COC1)[C@H]2c1ccc(C)c(Br)c1 (stereo in doubt; 78a) |  | 0.724 |
| CC[C@H]1OCC(O)=C2C1=NC1=C(C(=O)COC1)[C@H]2c1ccc(C)c(Br)c1 (stereo in doubt; 78b) |  | 5.62 |

Next, values leading:

| Efficacy [1] [%] | EC50 [2] [µM] | SMILES |
| --- | --- | --- |
| 61 |  | CCCC[C@H]1OC(O)=C2C1=NC1=C(C(=O)COC1)[C@H]2c1ccc(F)c(Br)c1 (racemic) |
| 90 |  | CCC[C@@H]1OC(O)=C2C1=NC1=C(C(=O)COC1)[C@H]2c1ccc(F)c(Br)c1 (racemic) |
| 104 |  | CCC[C@H]1OC(O)=C2C1=NC1=C(C(=O)COC1)[C@H]2c1ccc(C)c(Br)c1 (racemic) |
| 74 |  | CC[C@@H]1OC(O)=C2C1=NC1=C(C(=O)COC1)[C@H]2c1ccc(F)c(Br)c1 (racemic) |
| 60 |  | CC[C@@H]1OCC(O)=C2C1=NC1=C(C(=O)COC1)[C@H]2c1ccc(F)c(Br)c1 (racemic) |
| 103 |  | COC[C@H]1OC(O)=C2C1=NC1=C(C(=O)COC1)[C@H]2c1ccc(F)c(Br)c1 (racemic) |
| 100 |  | C[C@@H]1OC(O)=C2C1=NC1=C(C(=O)COC1)[C@H]2c1ccc(F)c(Br)c1 (racemic) |
| 75 |  | C[C@H]1OC(O)=C2C1=NC1=C(C(=O)COC1)[C@H]2c1ccc(F)c(Br)c1 (racemic) |
| 89 |  | C[C@@H]1OC(O)=C2C1=NC1=C(C(=O)COC1)[C@H]2c1ccc(F)c(Br)c1 (stereo in doubt; 17b) |
| 86 |  | C[C@H]1OC(O)=C2C1=NC1=C(C(=O)COC1)[C@H]2c1ccc(F)c(Br)c1 (stereo in doubt; 18a) |
| 85 |  | C[C@H]1OC(O)=C2C1=NC1=C(C(=O)COC1)[C@H]2c1ccc(F)c(Br)c1 (stereo in doubt; 18b) |
| 101 |  | CC[C@@H]1OC(O)=C2C1=NC1=C(C(=O)COC1)[C@H]2c1ccc(F)c(Br)c1 (stereo in doubt; 20a) |
| 85 |  | CC[C@@H]1OC(O)=C2C1=NC1=C(C(=O)COC1)[C@H]2c1ccc(F)c(Br)c1 (stereo in doubt; 20b) |
| 82 |  | CCC[C@@H]1OC(O)=C2C1=NC1=C(C(=O)COC1)[C@H]2c1ccc(F)c(Br)c1 (stereo in doubt; 22a) |
| 66 |  | CCC[C@@H]1OC(O)=C2C1=NC1=C(C(=O)COC1)[C@H]2c1ccc(F)c(Br)c1 (stereo in doubt; 22b) |
| 75 |  | CCC[C@H]1OC(O)=C2C1=NC1=C(C(=O)COC1)[C@H]2c1ccc(F)c(Br)c1 (stereo in doubt; 23a) |

| Efficacy [1] [%] | EC50 [2] [µM] | SMILES |
| --- | --- | --- |
| 95 |  | COC[C@H]1OC(O)=C2C1=NC1=C(C(=O)COC1)[C@H]2c1ccc(F)c(Br)c1 (stereo in doubt; 25a) |
| 104 |  | COC[C@H]1OC(O)=C2C1=NC1=C(C(=O)COC1)[C@H]2c1ccc(F)c(Br)c1 (stereo in doubt; 25b) |
| 62 |  | CCCC[C@H]1OC(O)=C2C1=NC1=C(C(=O)COC1)[C@H]2c1ccc(F)c(Br)c1 (stereo in doubt; 29a) |
| 66 |  | CC(C)C[C@H]1OC(O)=C2C1=NC1=C(C(=O)COC1)[C@H]2c1ccc(F)c(Br)c1 (stereo in doubt; 31a) |
|  | 3.39 | CCC[C@H]1OC(O)=C2C1=NC1=C(C(=O)COC1)[C@H]2c1ccc(F)c(Cl)c1 (stereo in doubt; 39a) |
|  | 1.95 | CCC[C@H]1OC(O)=C2C1=NC1=C(C(=O)COC1)[C@H]2c1ccc(F)c(I)c1 (stereo in doubt; 41a) |
|  | 0.813 | CCC[C@H]1OC(O)=C2C1=NC1=C(C(=O)COC1)[C@H]2c1ccc(Cl)c(Br)c1 (stereo in doubt; 43a) |
|  | 0.151 | CCC[C@H]1OC(O)=C2C1=NC1=C(C(=O)COC1)[C@H]2c1ccc(Cl)c(Br)c1 (stereo in doubt; 43b) |
|  | 1.15 | CCC[C@H]1OC(O)=C2C1=NC1=C(C(=O)COC1)[C@H]2c1ccc(Br)c(Br)c1 (stereo in doubt; 45a) |
|  | 0.126 | CCC[C@H]1OC(O)=C2C1=NC1=C(C(=O)COC1)[C@H]2c1ccc(Br)c(Br)c1 (stereo in doubt; 45b) |
|  | 3.47 | CCC[C@H]1OC(O)=C2C1=NC1=C(C(=O)COC1)[C@H]2c1ccc(C)c(Br)c1 (stereo in doubt; 46a) |
|  | 0.219 | CCC[C@H]1OC(O)=C2C1=NC1=C(C(=O)COC1)[C@H]2c1ccc(C)c(Br)c1 (stereo in doubt; 46b) |
|  | 0.166 | CC[C@@H]1OCC(O)=C2C1=NC1=C(C(=O)COC1)[C@H]2c1ccc(F)c(Br)c1 (stereo in doubt; 70a) |
|  | 0.02 | CC[C@@H]1OCC(O)=C2C1=NC1=C(C(=O)COC1)[C@H]2c1ccc(F)c(Br)c1 (stereo in doubt; 70b) |
|  | > 10 | CC[C@H]1OCC(O)=C2C1=NC1=C(C(=O)COC1)[C@H]2c1ccc(F)c(Br)c1 (stereo in doubt; 71b) |
